Among the data in article PMC10520345 (Current Research in Microbial Sciences, 2023) are IC50 values, retold here.

The subject of one test is CV-A6. Briefly: Plaque reduction assay, CV-A6. It counts as cell-based, Coxsackievirus A6. To be noted: read-out: IC50 against CV-A6 in plaque reduction assay. An outline of the steps: (§1)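 Confluent RD or Vero monolayers were infected with coxsackievirus for 1 h. The inoculum was replaced by DMEM overlay with 1.2% Avicel, 2% FBS and varying test compound concentrations. After 2–3 days, plaques were fixed with 4% formaldehyde, stained with 0.5% crystal violet and counted, and IC50 was calculated. Data are means ± SD.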

The subject of test [1] is CV-A10. The test can be described thus: Plaque reduction assay, CV-A10 in Vero cells. It counts as cell-based, Coxsackievirus A10. To be noted: read-out: IC50 against CV-A10 in plaque reduction assay. The essentials:
as §1

Another test deals with CV-A16. Briefly: Plaque reduction assay, CV-A16. It counts as cell-based, Coxsackievirus A16. To be noted: read-out: IC50 against CV-A16 in plaque reduction assay. An outline of the steps:
as §1

The subject of test [2] is CV-A10. Briefly: Plaque reduction assay, CV-A10 in RD cells. It counts as cell-based, Coxsackievirus A10. To be noted: read-out: IC50 against CV-A10 in plaque reduction assay. The essentials: as §1
The subject of a further test is CV-A7. Briefly: Plaque reduction assay, CV-A7. Format: cell-based, Coxsackievirus A7. To be noted: read-out: IC50 against CV-A7 in plaque reduction assay. The essentials:
as §1

Each structure is given as a SMILES string.

Consider `CC(C)C[C@H](NC(=O)OCc1ccccc1)C(=O)N[C@@H](CC1CCNC1=O)C(O)S(=O)(=O)O` (some centres unmarked) [GC376], for which the concentration for half-maximal inhibition (IC50) worked out at 220 ± 20 nM with CV-A6; 1690 ± 620 nM with CV-A10 [1]; 180 ± 20 nM in the test with CV-A16; 240 ± 40 nM in the test with CV-A10 [2]; 210 ± 50 nM in the test on CV-A7.
